Data taken from ChEMBL document CHEMBL1126801, “Synthesis and antiviral activity of 2'-substituted 9-[2-(phosphonomethoxy)ethyl]guanine analogues” (J Med Chem, 1993).

What was measured:
[1] = tested on: Human immunodeficiency virus 1; assay: Tested in vitro against human immunodeficiency virus (HIV) infected CEM cells using XTT assay (LAV-BRU strain); assay type: functional, organism-based; settings: Human immunodeficiency virus 1, CCRF-CEM
How it was run: (§1)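 Anti-HIV XTT assay in HIV-infected CEM cells, using the LAV-BRU or HIV-HRF strain as the line names. The value is the 50% inhibitory concentration. The top concentration tested was 100 μM, and inactivity there is scored NA.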

[2] = (§2) Tested in vitro against HCMV AD-169 strain in MRC-5 cells; assay type: ADME, organism-based, MRC5; settings: human betaherpesvirus 5, MRC-5 cells; read-out: TC50 (the source's name)
CCRF-CEM = assay: Cell growth toxicity against CEM cells after treatment with compound for 72 hours; assay type: functional; settings: Homo sapiens
How it was run: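 Cytotoxicity in CEM cells: cells counted after 72 h drug exposure; the value is the concentration giving 50% cell growth toxicity.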

Human alphaherpesvirus 2 [3] = assay: (§3) Tested in vitro against HSV 2 G strain in vero cells; assay type: functional, organism-based; settings: Human alphaherpesvirus 2, Vero
How it was run: (§4)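 Plaque reduction assay against HSV-2 strain G in Vero cells, giving a 50% inhibitory concentration. The top concentration tested was 100 μM, and inactivity there is scored NA.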

[4] = Toxic concentration, in CEM cells estimated by the XTT assay; assay type: toxicity, cell-based; settings: human, CCRF-CEM (CEM) cells; read-out: TC50 (the source's name)
[5] = as §3; assay type: organism-based; settings: human alphaherpesvirus 2, Vero cells; read-out: TC50 (the source's name)
Human betaherpesvirus 5 = assay: as §2; assay type: functional, organism-based; settings: Human betaherpesvirus 5, MRC5
How it was run: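 Plaque reduction assay against HCMV strain AD-169 in MRC-5 cells, giving a 50% inhibitory concentration. The top concentration tested was 100 μM, and inactivity there is scored NA.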

[6] = Ratio between TC50 against human immunodeficiency virus infected CEM cells and IC50 against CEM cells; assay type: functional, CCRF-CEM
How it was run: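 Selectivity index is TC50 divided by IC50. TC50 is the 50% toxic concentration from the XTT assay in CEM cells. IC50 is the 50% inhibitory concentration from the XTT assay in HIV-infected CEM cells.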

Human alphaherpesvirus 2 [7] = assay: Tested in vitro against HSV 2 G strain in vero cells; NA= not active at 100 uM; assay type: functional, organism-based; how it was run: as §4
[8] = tested on: Human immunodeficiency virus 1; assay: Tested in vitro against human immunodeficiency virus (HIV) infected CEM cells using XTT assay (HIV-HRF strain); NA = not active at 100 uM; assay type: functional, organism-based; settings: ccrf-cem; how it was run: as §1
Human alphaherpesvirus 2 [9] = assay: as §3; assay type: functional, organism-based, herpes simplex virus; settings: Human alphaherpesvirus 2, Vero; how it was run: as §4
[10] = tested on: Human immunodeficiency virus 1; assay: Tested in vitro against human immunodeficiency virus (HIV) infected CEM cells using XTT assay (HIV-HRF strain); assay type: functional, organism-based; settings: Human immunodeficiency virus 1, CCRF-CEM; how it was run: as §1

| SMILES | IC50 [1] | CC50 [2] | CC50 (CCRF-CEM) | IC50 (Human alphaherpesvirus 2 [3]) | CC50 [4] | CC50 [5] | IC50 (Human betaherpesvirus 5) | Selectivity index [6] | IC50 (Human alphaherpesvirus 2 [7]) | IC50 [8] | IC50 (Human alphaherpesvirus 2 [9]) | IC50 [10] |
| --- | --- | --- | --- | --- | --- | --- | --- | --- | --- | --- | --- | --- |
| C[C@H](Cn1cnc2c(O)nc(N)nc21)OCP(=O)(O)O | 1 µM | > 330 µM | 180 µM | 82 µM | > 500 µM | > 330 µM | 16 µM | >500 | – | – | – | – |
| Nc1nc(O)c2ncn(C[C@@H](OCP(=O)(O)O)C3CC3)c2n1 | – | – | – | – | 91 µM | 300 µM | – | – | Not Active | Not Active | – | – |
| Nc1nc(O)c2ncn(CC(CF)OCP(=O)(O)O)c2n1 (single isomer, unassigned; form 1) | 8 µM | > 310 µM | 427 µM | – | > 500 µM | > 310 µM | 136 µM | > 63 | – | – | – | – |
| Nc1nc2c(ncn2CC(CO)OCP(=O)(O)O)c(=O)[nH]1 (single isomer, unassigned; form 1) | 500 µM | > 310 µM | – | – | > 500 µM | > 310 µM | 1.6 µM | > 1 | – | – | 97 µM | – |
| Nc1nc(O)c2ncn(CC(CCl)OCP(=O)(O)O)c2n1 (single isomer, unassigned; form 1) | 45 µM | > 300 µM | 870 µM | – | > 500 µM | > 300 µM | 51 µM | > 11 | Not Active | – | – | – |
| [N-]=[N+]=NCC(Cn1cnc2c(O)nc(N)nc21)OCP(=O)(O)O (single isomer, unassigned; form 1) | – | > 300 µM | > 1400 µM | – | > 1000 µM | > 300 µM | 33 µM | > 200 | Not Active | – | – | 5 µM |
| [N-]=[N+]=NCC(Cn1cnc2c(O)nc(N)nc21)OCP(=O)(O)O (single isomer, unassigned; form 2) | – | > 300 µM | 134 µM | – | > 1000 µM | > 300 µM | 15 µM | > 20 | Not Active | – | – | 51 µM |
| Nc1nc(O)c2ncn(CC(CCl)OCP(=O)(O)O)c2n1 (single isomer, unassigned; form 2) | 50 µM | 300 µM | > 1500 µM | – | > 500 µM | 300 µM | 112 µM | > 10 | Not Active | – | – | – |
| Nc1nc(O)c2ncn(CC(CO)OCP(=O)(O)O)c2n1 (single isomer, unassigned; form 2) | > 500 µM | > 310 µM | – | 99 µM | – | > 310 µM | 0.8 µM | < 1 | – | – | – | – |
| Nc1nc(O)c2ncn(CC(CF)OCP(=O)(O)O)c2n1 (single isomer, unassigned; form 2) | 7 µM | > 310 µM | 93 µM | – | > 500 µM | > 310 µM | 150 µM | > 71 | – | – | – | – |
| Nc1nc2c(ncn2CCOCP(=O)(O)O)c(=O)[nH]1 [GS-438] | 0.2 µM | 30 µM | 0.2 µM | 1.1 µM | – | 17 µM | 0.09 µM | 75 | – | – | – | – |
